Laboratory results reported in ChEMBL document CHEMBL1154662, “alphavbeta3 Integrin-targeting Arg-Gly-Asp (RGD) peptidomimetics containing oligoethylene glycol (OEG) spacers” (J Med Chem, 2009).
Active and inactive are the calls of the source. No cut-off for these calls is given here.

Legend:
Integrin alpha-V/beta-3 = Integrin alpha-V/beta-3 (Homo sapiens, UniProt P05106+P06756); assay: Inhibition of human integrin alphav beta3 receptor by biotinylated vitronectin competitive binding assay; format: protein-complex assay
Summary of the method: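 Placenta-derived human αvβ3 adsorbed at 500 ng/mL in Tris buffer (2 mM CaCl2, 1 mM MgCl2 and MnCl2, pH 7.5), 1 h RT, then blocked with 1% albumin. Incubated 30 min with excess biotinylated vitronectin plus graded compound. Bound ligand detected with anti-biotin–alkaline phosphatase and p-nitrophenyl phosphate at 405 nm. IC50 taken from pooled dose-response curves of at least two experiments.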

[1] = target: Integrin alpha-IIb/beta-3 (Homo sapiens, UniProt P05106+P08514); assay: Inhibition of human integrin alpha2b beta3 receptor by fibrinogen competitive binding assay; format: protein-complex assay
Summary of the method: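 Platelet αIIbβ3, affinity-purified, adsorbed at 1 μg/mL in Tris buffer (2 mM CaCl2, 1 mM MgCl2 and MnCl2, pH 7.5) for 1 h at room temperature, then blocked with 1% albumin. Exposed 30 min to excess biotinylated fibrinogen with varied compound levels. Detection used anti-biotin–alkaline phosphatase and p-nitrophenyl phosphate, read at 405 nm. IC50 derived from at least two pooled dose-response experiments.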

Homo sapiens = organism: Homo sapiens; assay: Selectivity index, ratio of IC50 for human integrin alpha2b beta3 receptor to IC50 for human integrin alphav beta3 receptor
HOP = assay: Inhibition of HOP cell adhesion on vitronectin coated plate by colorimetric method; format: functional, cell-based; settings: Homo sapiens
Summary of the method: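 HOP cells (bone marrow stromal, second subculture) preincubated 1 h at 37 °C with compound (10-4 to 10-12 M final) in serum-free IMDM, then 100 μL of 32000 cells/mL seeded on wells coated with human plasma vitronectin (5 μg/mL); adhesion 30 min at 37 °C. Adherent cells read via p-nitrophenyl N-acetyl β-D-glucosaminide hydrolysis, 405 nm. Expressed as absorbance ratio to untreated cells; ≥2 experiments, n = 6 wells.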

Row | Compound | IC50 (Integrin alpha-V/beta-3) [nM] | IC50 [1] [nM] | Ratio IC50 (Homo sapiens) | Activity (HOP)
1 | Nc1cc(C[C@H](NS(=O)(=O)c2cccc(C(F)(F)F)c2)C(=O)O)ccc1OCCCN=C1NCCCN1 | 3.9 | 21.3 | – | –
2 | NCCCCOc1ccc(C[C@H](NS(=O)(=O)c2cccc(C(F)(F)F)c2)C(=O)O)cc1N | 428 | 154 | 0.35 | –
3 | Cc1ccnc(NCCCCOc2ccc(C[C@H](NS(=O)(=O)c3cccc(C(F)(F)F)c3)C(=O)O)cc2N)c1 | 0.6 | 106 | 177 | Active
4 | Nc1cc(C[C@H](NS(=O)(=O)c2cccc(C(F)(F)F)c2)C(=O)O)ccc1OCCCCNc1ccccn1 | 1.4 | 70 | 50 | –
5 | Cc1cccc(NCCCCOc2ccc(C[C@H](NS(=O)(=O)c3cccc(C(F)(F)F)c3)C(=O)O)cc2N)n1 | 1.7 | 121 | 71 | –
6 | CC(=O)Nc1cc(C[C@H](NS(=O)(=O)c2cccc(C(F)(F)F)c2)C(=O)O)ccc1OCCCCNc1cc(C)ccn1 | 0.7 | 38 | 54 | –
7 | NCCCOc1ccc(C[C@H](NS(=O)(=O)c2cccc(C(F)(F)F)c2)C(=O)O)cc1N | 138 | 429 | 3.1 | –
8 | Nc1cc(C[C@H](NS(=O)(=O)c2cccc(C(F)(F)F)c2)C(=O)O)ccc1OCCCCc1ccc2c(n1)NCCC2 | 1.1 | 355 | 323 | –
9 | N=C(N)NCCC[C@H](NC(=O)CN)C(=O)NCC(=O)N[C@@H](CC(=O)O)C(=O)N[C@@H](CO)C(=O)O | – | – | – | Active
10 | COCCOCCOCCOCC(=O)Nc1cc(C[C@H](NS(=O)(=O)c2cccc(C(F)(F)F)c2)C(=O)O)ccc1OCCCCNc1cc(C)ccn1 | 0.5 | 61 | 122 | –
11 | Nc1cc(C[C@H](NS(=O)(=O)c2cccc(C(F)(F)F)c2)C(=O)O)ccc1OCCCCNC1=NCCCN1 | – | – | 126 | –

More lines, main results first:

Row | IC50 (Integrin alpha-V/beta-3) [nM] | IC50 [1] [nM] | Ratio IC50 (Homo sapiens) | Compound | Activity (HOP)
12 | 1.7 | 7.3 | 4.3 | N=C(N)NCCCCOc1ccc(C[C@H](NS(=O)(=O)c2cccc(C(F)(F)F)c2)C(=O)O)cc1N | –
13 | – | – | 5.5 | Nc1cc(C[C@H](NS(=O)(=O)c2cccc(C(F)(F)F)c2)C(=O)O)ccc1OCCCNC1=NCCCN1 | –
14 | 0.8 | 101 | – | Nc1cc(C[C@H](NS(=O)(=O)c2cccc(C(F)(F)F)c2)C(=O)O)ccc1OCCCCN=C1NCCCN1 | –
15 | 0.1 | 141 | 1410 | Nc1cc(C[C@H](NS(=O)(=O)c2cccc(C(F)(F)F)c2)C(=O)O)ccc1OCCCc1ccc2c(n1)NCCC2 | –
16 | 0.8 | 38 | 47 | Cc1ccnc(NCCCCOc2ccc(C[C@H](NS(=O)(=O)c3cccc(C(F)(F)F)c3)C(=O)O)cc2NC(=O)COCCOCCOCCOCCOCCOCCN)c1 | –
17 | – | – | 3.5 | N=C(N)NCCCOc1ccc(C[C@H](NS(=O)(=O)c2cccc(C(F)(F)F)c2)C(=O)O)cc1N | –
18 | 1.2 | 36 | 30 | Nc1cc(C[C@H](NS(=O)(=O)c2cccc(C(F)(F)F)c2)C(=O)O)ccc1OCCCNc1ccccn1 | –
19 | 0.6 | 71 | 118 | CC(=O)Nc1cc(C[C@H](NS(=O)(=O)c2cccc(C(F)(F)F)c2)C(=O)O)ccc1OCCCc1ccc2c(n1)NCCC2 | Active
20 | 7.6 | 27 | – | NC(N)=NCCCOc1ccc(C[C@H](NS(=O)(=O)c2cccc(C(F)(F)F)c2)C(=O)O)cc1N | –
21 | 0.9 | 28 | 31 | Cc1ccnc(NCCCCOc2ccc(C[C@H](NS(=O)(=O)c3cccc(C(F)(F)F)c3)C(=O)O)cc2NC(=O)COCCOCCOCCN)c1 | –
